The record followed here is ChEMBL document CHEMBL5136969, “A niclosamide-tobramycin hybrid adjuvant potentiates cefiderocol against P. aeruginosa” (2021).

Activity calls are given as the source filed them.

Test [1] concerns Pseudomonas aeruginosa. Briefly: Potentiation of sulfamethoxazole-induced antibiotic activity against Pseudomonas aeruginosa PAO1 assessed as MIC fold reduction at 8 ug/ml after 18 hrs by microbroth dilution method. It counts as functional. Particulars: dose 8 µg/ml. On the technique in general: Dilution methods test growth across graded concentrations, often in twofold steps.
Test [2] has as its system Pseudomonas aeruginosa. Nature of the test: Antibacterial activity against MDR clinical isolate Pseudomonas aeruginosa PA264 assessed as potentiation of cefiderocol antibacterial activity by measuring FIC index after 18 hrs by microbroth dilution method. It counts as functional. An outline of the steps:
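Checkerboard in MHB (iron-replete, not iron-depleted CAMHB). Cefiderocol was 2-fold serially diluted along one axis and the adjuvant along the other. Inoculum was 0.5 McFarland diluted 1:50, about 5 × 10^5 CFU/mL final. Incubation was 18 h at 37 °C, with turbidity read visually and confirmed at 590 nm. FIC was the MIC in combination over the MIC alone for each agent, and the FIC index was their sum. Cut-offs were ≤0.5 synergy, >0.5–4 additive, >4 antagonism.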

The test system of test [3] is Escherichia coli. Briefly: Antibacterial activity against Escherichia coli 107115 assessed as reduction in bacterial growth after 18 hrs in presence of cefiderocol by microbroth dilution method. The format is functional. An outline of the steps: (§1)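 Checkerboard in Mueller-Hinton broth: cefiderocol 2-fold diluted on one axis, adjuvant 2-fold on the other. Overnight cultures were adjusted to 0.5 McFarland in saline, diluted 1:50 in MHB, and inoculated at about 5 × 10^5 CFU/mL. Incubation was 18 h at 37 °C. Turbidity was read visually and confirmed at 590 nm. FIC index = FIC of antibiotic + FIC of adjuvant; ≤0.5 synergy, >4 antagonism.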

Test [4] deals with Pseudomonas aeruginosa. Briefly: Antibacterial activity against MDR clinical isolate Pseudomonas aeruginosa PA88949 assessed as reduction in bacterial growth after 18 hrs by microbroth dilution method. It counts as functional. In a few lines:
(§2)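 Broth microdilution per CLSI in Mueller-Hinton broth (MHB). Overnight cultures were adjusted to 0.5 McFarland in saline, diluted 1:50 in MHB, and added at about 5 × 10^5 CFU/mL final to equal volumes of 2-fold serial dilutions of agent. Incubation was 18 h at 37 °C. MIC was the lowest concentration with no visible turbidity, confirmed by absorbance at 590 nm.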

For test [5], the system named is Enterobacter cloacae. Nature of the test: Antibacterial activity against Enterobacter cloacae 118564 assessed as reduction in bacterial growth after 18 hrs in presence of cefiderocol by microbroth dilution method. It counts as functional. An outline of the steps: as §1
Test [6] deals with Pseudomonas aeruginosa. Nature of the test: Potentiation of cefiderocol-induced antibiotic activity against Pseudomonas aeruginosa PAO1 assessed as MIC fold reduction at 8 ug/ml after 18 hrs by microbroth dilution method. Particulars: dose 8 µg/ml. It counts as functional. In a few lines: (§3)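 Initial screen in MHB using a fixed 8 μg mL−1 of adjuvant combined with each antibiotic under 2-fold dilution. Broth microdilution used about 5 × 10^5 CFU/mL at 37 °C for 18 h, with visible turbidity read and confirmed at 590 nm. Fold-potentiation = antibiotic MIC alone ÷ antibiotic MIC with adjuvant.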

The subject of test [7] is Enterobacter cloacae. Nature of the test: Antibacterial activity against Enterobacter cloacae 118564 assessed as reduction in bacterial growth after 18 hrs by microbroth dilution method. The format is functional. An outline of the steps: (§4)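 CLSI microbroth dilution in MHB. Overnight cultures were adjusted to 0.5 McFarland in saline, diluted 1:50, and inoculated at about 5 × 10^5 CFU/mL. Agents were 2-fold serially diluted and incubated 18 h at 37 °C. MIC is the lowest concentration without visible turbidity, confirmed by absorbance at 590 nm. Medium with and without cells served as controls.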

In test [8] the test system is Pseudomonas aeruginosa. Briefly: Potentiation of ceftazidime-induced antibiotic activity against Pseudomonas aeruginosa PAO1 assessed as MIC fold reduction at 8 ug/ml after 18 hrs by microbroth dilution method. The settings on record: dose 8 µg/ml. It counts as functional. In a few lines: (§5)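 Adjuvant held at a fixed 8 μg/mL while the antibiotic was 2-fold serially diluted in Mueller-Hinton broth (MHB), per CLSI microbroth dilution. Overnight cultures were adjusted in saline to 0.5 McFarland, then diluted 1:50 in MHB to about 5 × 10^5 CFU/mL final, and incubated 18 h at 37 °C. MIC was the lowest concentration with no visible turbidity, confirmed at 590 nm. Fold potentiation = MIC alone / MIC with adjuvant.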

In test [9] the test system is Pseudomonas aeruginosa. Briefly: Antibacterial activity against MDR clinical isolate Pseudomonas aeruginosa PA108590 assessed as reduction in bacterial growth after 18 hrs in presence of cefiderocol by microbroth dilution method. The format is functional. In a few lines:
(§6)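 Checkerboard in MHB. Cefiderocol was 2-fold serially diluted along one axis and the adjuvant along the other. Inoculum was prepared from 0.5 McFarland saline suspensions diluted 1:50 in MHB, giving about 5 × 10^5 CFU/mL final. Plates ran 18 h at 37 °C, with turbidity confirmed at 590 nm. FIC = combination MIC ÷ MIC alone for each agent, and FIC index = sum of both. Interpretation: ≤0.5 synergy, >0.5–4 additive, >4 antagonism.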

The subject of test [10] is Pseudomonas aeruginosa. Briefly: Antibacterial activity against […] Pseudomonas aeruginosa PAO1 assessed as potentiation of cefiderocol antibacterial activity by measuring FIC index after 18 hrs by microbroth dilution method. It counts as functional. In a few lines: as §6
Test [11] deals with Escherichia coli. Briefly: Potentiation of rifampicin-induced antibiotic activity against Escherichia coli ATCC 25922 assessed as MIC fold reduction at 8 ug/ml after 18 hrs by microbroth dilution method. Particulars: dose 8 µg/ml. It counts as functional.
Test [12] has as its system Pseudomonas aeruginosa. Nature of the test: Antibacterial activity against MDR clinical isolate Pseudomonas aeruginosa PA101885 assessed as reduction in bacterial growth after 18 hrs by microbroth dilution method. The format is functional. An outline of the steps: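 CLSI broth microdilution. Overnight cultures were adjusted in saline to 0.5 McFarland, diluted 1:50 in Mueller-Hinton broth (MHB), and inoculated at about 5 × 10^5 CFU/mL. Agents were 2-fold serially diluted in MHB, mixed 1:1 with inoculum, and held at 37 °C for 18 h. MIC was the lowest concentration with no visible turbidity, confirmed at 590 nm.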

The subject of test [13] is Pseudomonas aeruginosa. Briefly: Antibacterial activity against MDR clinical isolate Pseudomonas aeruginosa PA259 assessed as reduction in bacterial growth after 18 hrs in presence of cefiderocol by microbroth dilution method. The format is functional. In a few lines:
as §6

In test [14] the test system is Pseudomonas aeruginosa. Briefly: Potentiation of doxycycline-induced antibiotic activity against Pseudomonas aeruginosa PAO1 assessed as MIC fold reduction at 8 ug/ml after 18 hrs by microbroth dilution method. The format is functional. The settings on record: dose 8 µg/ml. An outline of the steps: as §5
Test [15] deals with Escherichia coli. Briefly: Potentiation of trimethoprim-induced antibiotic activity against Escherichia coli ATCC 25922 assessed as MIC fold reduction at 8 ug/ml after 18 hrs by microbroth dilution method. The format is functional. The settings on record: dose 8 µg/ml.
The next test relates to Acinetobacter baumannii. Nature of the test: Antibacterial activity against Acinetobacter baumannii AB031 assessed as reduction in bacterial growth after 18 hrs by microbroth dilution method. It counts as functional. In a few lines: as §4
Test [16] relates to Pseudomonas aeruginosa. Nature of the test: Potentiation of cefiderocol-induced antibiotic activity against MDR clinical isolate Pseudomonas aeruginosa PA259 assessed as MIC fold reduction at 8 ug/ml after 18 hrs by microbroth dilution method. It counts as functional, organism-based. Particulars: dose 8.0 µg/ml. In a few lines: as §3
Test [17] relates to Escherichia coli. Nature of the test: Potentiation of aztreonam-induced antibiotic activity against Escherichia coli ATCC 25922 assessed as MIC fold reduction at 8 ug/ml after 18 hrs by microbroth dilution method. The format is functional. Particulars: dose 8 µg/ml. In a few lines:
as §3

Test [18] concerns Pseudomonas aeruginosa. Briefly: Potentiation of colistin-induced antibiotic activity against Pseudomonas aeruginosa PAO1 assessed as MIC fold reduction at 8 ug/ml after 18 hrs by microbroth dilution method. The format is functional. The settings on record: dose 8 µg/ml. In a few lines:
as §5

Test [19] has as its system Pseudomonas aeruginosa. Briefly: Potentiation of cotrimoxazole-induced antibiotic activity against Pseudomonas aeruginosa PAO1 assessed as MIC fold reduction at 8 ug/ml after 18 hrs by microbroth dilution method. Particulars: dose 8 µg/ml. It counts as functional. An outline of the steps: as §5
The subject of a further test is Staphylococcus aureus. Briefly: Antibacterial activity against methicillin-resistant Staphylococcus aureus ATCC 33592 assessed as reduction in bacterial growth after 18 hrs by microbroth dilution method. The format is functional. An outline of the steps:
as §2

The test system of another test is Enterococcus faecium. Briefly: Antibacterial activity against Enterococcus faecium ATCC 27270 assessed as reduction in bacterial growth after 18 hrs by microbroth dilution method. It counts as functional. In a few lines: as §4

For the compound `NC[C@H]1O[C@H](O[C@H]2[C@H](OCCCCc3cn(-c4ccc(NC(=O)c5cc(Cl)ccc5O)cc4)nn3)[C@@H](O[C@H]3O[C@H](CO)[C@@H](O)[C@H](N)[C@H]3O)[C@H](N)C[C@@H]2N)[C@H](N)C[C@@H]1O`, the “fold change (FC)” value in the test on Pseudomonas aeruginosa [1], in the test with Pseudomonas aeruginosa [6], with Pseudomonas aeruginosa [8], with Escherichia coli [11], in the test with Pseudomonas aeruginosa [14] and in the test with Escherichia coli [15] was 4 in each case. Moreover, the “fold change (FC)” value with Escherichia coli [17], in the test on Pseudomonas aeruginosa [18] and in the test with Pseudomonas aeruginosa [19] was 4 throughout. The FIC came out at 0.125 in the test with Pseudomonas aeruginosa [2] and 0.258 in the test on Pseudomonas aeruginosa [10]. Besides, the MIC is 0.25 µg/mL in the test with Escherichia coli [3]; above 128 µg/mL with Pseudomonas aeruginosa [4]; 0.25 µg/mL in the test on Enterobacter cloacae [5]; above 128 µg/mL with Enterobacter cloacae [7]; 4 µg/mL in the test on Pseudomonas aeruginosa [9]; above 128 µg/mL with Pseudomonas aeruginosa [12]. Moreover, the MIC in the test with Pseudomonas aeruginosa [13] is 4 µg/mL; in the test on Acinetobacter baumannii, above 128 µg/mL; in the test with Staphylococcus aureus it was above 128 µg/mL; in the test on Enterococcus faecium it was above 128 µg/mL. In addition, the outcome in the test on Pseudomonas aeruginosa [16] was Active.

The MIC is the smallest concentration in the dilution series that meets the test's criterion for growth inhibition.
